This note sets out measurements from ChEMBL document CHEMBL4364301 (Eur J Med Chem, 2019).

Series [1] deals with LNCaP. The experiment in a line: Antiproliferative activity against human LNCAP cells assessed as reduction in cell growth incubated for 96 hrs by propidium iodide based 2D monolayer assay. In kind it is functional. The method, boiled down:
(§1)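 After 24 h recovery, compound in medium or medium alone (control wells) was added at 10 half-log concentrations from 0.0032 to 100 µM, in triplicate, with at most 0.3% DMSO. After 96 h, wells were PBS-washed, stained with 7 µg/ml PI and 0.1% Triton X-100, and fluorescence read at 530/620 nm. IC50 came from a 4-parameter fit, geometric mean.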

A short description of series [2]: Metabolic stability in liver microsomes (unknown origin) assessed as intrinsic clearance per mg of protein at 3 uM measured upto 45 mins in presence of NADPH by LC-MS/MS analysis. The note with it: read-out: CLH. In kind it is ADME, Microsome. The gist of the method: (§2)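 Pooled liver microsomes at 0.5 mg/mL protein in 0.1 M phosphate buffer pH 7.4 were incubated with 3 μM compound (0.25% DMSO) at 37 °C. Reactions were started with 1 mM NADPH and sampled at 0, 5, 15, 30 and 45 min. A minus-NADPH control ran for 45 min. Reactions were quenched in methanol and analysed by LC-MS/MS to give CLint and t1/2.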

Series [3] can be described thus: Metabolic stability in liver microsomes (unknown origin) assessed as half life at 3 uM measured upto 45 mins in presence of NADPH by LC-MS/MS analysis. It is filed as ADME, Microsome. The gist of the method:
as §2
A general note: Liver microsomes are vesicles of endoplasmic reticulum, rich in cytochrome P450 enzymes.

Series [4] can be described thus: Protein binding in plasma (unknown origin) at 5 uM by LC-MS/MS analysis. It is filed as ADME, cell-free. To be noted: read-out: PPB (converted). The method, boiled down:
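Compound at 5 μM final in 100% plasma was dialysed against pH 7.4 buffer by equilibrium dialysis at 37 °C. Both sides were quantified by LC-MS/MS, unbound fraction was calculated, and results are given as % bound from duplicate experiments.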

The target in another series is hERG (KCNH2) (Homo sapiens, UniProt Q12809). The experiment in a line: Inhibition of human ERG expressed in CHO cells at 25 uM by whole-cell voltage-clamp analysis relative to control. To be noted: CHO cells expressing human ERG. In kind it is cell-based. The method, boiled down: (§3)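 CHO cells expressing hERG were held in Dulbecco's PBS with Ca/Mg, pH 7–7.2, at room temperature. Tail currents were recorded by automated whole-cell voltage clamp after 300 s exposure. […] Quinidine served as positive control and 0.25% DMSO buffer as negative control.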
Sequence of hERG (KCNH2) (Q12809 whole entry): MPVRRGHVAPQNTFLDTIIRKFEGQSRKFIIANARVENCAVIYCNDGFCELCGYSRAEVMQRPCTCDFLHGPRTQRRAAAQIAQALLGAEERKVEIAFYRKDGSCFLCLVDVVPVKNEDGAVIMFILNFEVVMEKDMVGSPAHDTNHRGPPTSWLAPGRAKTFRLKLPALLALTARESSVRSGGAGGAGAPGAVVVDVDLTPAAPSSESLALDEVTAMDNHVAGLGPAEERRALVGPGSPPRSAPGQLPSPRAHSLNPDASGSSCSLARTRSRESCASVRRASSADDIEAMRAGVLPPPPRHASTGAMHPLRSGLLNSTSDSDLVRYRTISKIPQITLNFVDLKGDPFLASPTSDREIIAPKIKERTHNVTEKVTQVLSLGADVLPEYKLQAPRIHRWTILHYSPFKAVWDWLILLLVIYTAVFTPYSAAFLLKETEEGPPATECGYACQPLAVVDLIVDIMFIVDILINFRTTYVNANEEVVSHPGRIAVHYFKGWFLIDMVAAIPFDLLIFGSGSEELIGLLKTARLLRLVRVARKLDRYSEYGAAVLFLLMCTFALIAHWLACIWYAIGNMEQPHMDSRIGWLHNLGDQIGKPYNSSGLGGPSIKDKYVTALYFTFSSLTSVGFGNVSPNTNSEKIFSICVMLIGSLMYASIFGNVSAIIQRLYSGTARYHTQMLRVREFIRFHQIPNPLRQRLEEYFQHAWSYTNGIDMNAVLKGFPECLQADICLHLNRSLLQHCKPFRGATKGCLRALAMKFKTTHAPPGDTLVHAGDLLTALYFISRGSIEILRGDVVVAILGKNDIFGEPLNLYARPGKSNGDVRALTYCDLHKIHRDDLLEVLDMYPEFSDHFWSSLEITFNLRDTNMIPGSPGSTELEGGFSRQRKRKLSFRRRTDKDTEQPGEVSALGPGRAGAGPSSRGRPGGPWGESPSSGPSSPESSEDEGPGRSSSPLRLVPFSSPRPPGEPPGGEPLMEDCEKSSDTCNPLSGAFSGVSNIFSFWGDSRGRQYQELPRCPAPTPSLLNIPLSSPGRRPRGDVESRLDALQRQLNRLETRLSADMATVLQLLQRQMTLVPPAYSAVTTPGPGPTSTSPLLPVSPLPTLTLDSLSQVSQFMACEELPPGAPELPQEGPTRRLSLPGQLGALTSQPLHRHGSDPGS

Series [5] concerns the target Voltage-gated inwardly rectifying potassium channel KCNH2 (Homo sapiens, UniProt Q12809). In words: Inhibition of human ERG expressed in CHO cells by whole-cell voltage-clamp analysis. In kind it is cell-based. The gist of the method:
as §3

Series [6] deals with VCaP. In words: Antiproliferative activity against human VCaP cells assessed as T/C value at 1 x 10^-1 uM incubated for 96 hrs by propidium iodide based 2D monolayer assay. It is filed as functional. The method, boiled down:
(§4)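 Cells were kept in RPMI 1640 with 25 mM HEPES, 10% FCS and gentamicin at 37 °C under 5% CO2, and plated at 4,000-20,000 cells/well. After 24 h recovery, compound in medium or medium alone (control wells) was added at 10 half-log concentrations from 0.0032 to 100 µM, in triplicate, with at most 0.3% DMSO. After 96 h, wells were PBS-washed, stained with 7 µg/ml PI and 0.1% Triton X-100, and fluorescence read at 530/620 nm. IC50 came from a 4-parameter fit, geometric mean.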

In series [7] the test system is VCaP. In words: Antiproliferative activity against human VCaP cells assessed as T/C value at 1 x 10^1 uM incubated for 96 hrs by propidium iodide based 2D monolayer assay. It is filed as functional. The gist of the method: as §4
Series [8] relates to LNCaP. The experiment in a line: Antiproliferative activity against human LNCAP cells assessed as T/C value at 3.2 x 10^-2 uM incubated for 96 hrs by propidium iodide based 2D monolayer assay. It is filed as functional. The method, boiled down: as §4
Series [9] deals with LNCaP. The experiment in a line: Antiproliferative activity against human LNCAP cells assessed as T/C value at 1 x 10^-1 uM incubated for 96 hrs by propidium iodide based 2D monolayer assay. It is filed as functional. The gist of the method:
as §4

The subject of series [10] is LNCaP. In words: Antiproliferative activity against human LNCAP cells assessed as T/C value at 3.2 x 10^-1 uM incubated for 96 hrs by propidium iodide based 2D monolayer assay. In kind it is functional. The method, boiled down: as §4
In series [11] the test system is LNCaP. The experiment in a line: Antiproliferative activity against human LNCAP cells assessed as T/C value at 3.2 x 10^1 uM incubated for 96 hrs by propidium iodide based 2D monolayer assay. In kind it is functional. The gist of the method:
as §4

For series [12], the system named is CWR22R. The experiment in a line: Antiproliferative activity against human 22Rv1 cells assessed as T/C value at 3.2 x 10^-3 uM incubated for 96 hrs by propidium iodide based 2D monolayer assay. It is filed as functional. The gist of the method: as §4
The test system of series [13] is CWR22R. In words: Antiproliferative activity against human 22Rv1 cells assessed as T/C value at 1 x 10^-2 uM incubated for 96 hrs by propidium iodide based 2D monolayer assay. It is filed as functional. The gist of the method: as §4
The test system of series [14] is CWR22R. In words: Antiproliferative activity against human 22Rv1 cells assessed as T/C value at 3.2 x 10^-2 uM incubated for 96 hrs by propidium iodide based 2D monolayer assay. In kind it is functional. The method, boiled down:
as §4

Series [15] concerns DU-145. The experiment in a line: Antiproliferative activity against human DU145 cells assessed as T/C value at 1 x 10^1 uM incubated for 96 hrs by propidium iodide based 2D monolayer assay. It is filed as functional. The method, boiled down:
as §1

Series [16] concerns DU-145. The experiment in a line: Antiproliferative activity against human DU145 cells assessed as T/C value at 3.2 x 10^1 uM incubated for 96 hrs by propidium iodide based 2D monolayer assay. It is filed as functional. The gist of the method:
as §4

Some results are limits rather than exact numbers.

Sequence of Voltage-gated inwardly rectifying potassium channel KCNH2 (Q12809 whole entry): as above

On to `CC(O)(COc1ccc(S(F)(F)(F)(F)F)cc1)C(=O)Nc1cc(C(F)(F)F)cc(C(F)(F)F)c1` (racemic), for which the IC50 was 1.9 µM with LNCaP [1] and > 25 µM in [5]. Besides, the IC70 in the series with LNCaP [1] came out at 2.45 µM. In series [2], the microsomal CLint at 3 µM is 3.08 µL/min/mg. For the same compound, the half-life at 3 µM in series [3] worked out at 7.5 h. The fraction unbound at 5 µM in series [4] is 0.091. Further, at hERG (KCNH2), the inhibition at 25 µM is 13.4%. In addition, the T/C in the series on VCaP [6] stood at 107%; in the series with VCaP [7], 21%; with LNCaP [8], 99%; in the series on LNCaP [9], 100%; in the series on LNCaP [10], 97%; in the series on LNCaP [11], 2%. Also, the T/C turned out to be 102% with CWR22R [12]; 106% in the series on CWR22R [13]; 105% in the series with CWR22R [14]; 16% with DU-145 [15]; 6% with DU-145 [16].

Usually IC50 stands for the concentration that inhibits the measured activity by half. As a reminder, the IC70 is the concentration at which the effect reaches the 70% level. What is called half-life is the time needed for the level to fall by half in the phase considered. As usually defined, the inhibition is the change of the read-out against control, counted positive when it falls. One may read the T/C as the result in the treated group divided by that in the control group, in per cent.
